Measurements: ChEMBL document CHEMBL6074625, “Thiazolidine-2,4-dione hybrids as dual alpha-amylase and alpha-glucosidase inhibitors: design, synthesis, in vitro and in vivo anti-diabetic evaluation” (RSC Med Chem, 2024)
Active and inactive are the calls of the source. No cut-off for these calls is given here.

Legend:
Rattus norvegicus [1] = organism: Rattus norvegicus; experiment: Anti-inflammatory activity in STZ-induced diabetic Wistar rat model assessed as […] level in serum by ELISA method; type: functional, organism-based
Method in brief: (§1)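 STZ-diabetic Wistar rats in six groups (normal, vehicle 0.5% CMC oral, STZ, STZ + test compounds, STZ + pioglitazone); oral treatment started day 14 after STZ on day 1. Markers measured in serum, pancreatic homogenate or whole blood, as named in each line. Groups compared by one-way ANOVA.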

Rattus norvegicus [2] = experiment: Antidiabetic activity against streptozotocin-induced Wistar rat assessed as change in uric acid level at 10 mg/kg, po administered for 21 days measured on day 35; type: functional, organism-based; details: time 35.0 day; method in brief: as §1
Rattus norvegicus [3] = organism: Rattus norvegicus; experiment: Anti-diabetic activity in high glucose induced alpha-amylase expression in fasted STZ-induced diabetic Wistar rat model assessed as alpha-glucosidase level in pancreas by measuring minimum fractional index incubated for 23 hrs and measured after 24 hrs by flow cytometric analysis (reference value: 3063 + 149.2); type: functional
Rattus norvegicus [4] = experiment: Antidiabetic activity against streptozotocin-induced Wistar rat assessed as increase BUN level in serum at 10 mg/kg, po administered for 21 days measured on day 35; type: functional, organism-based; details: time 35.0 day; method in brief: as §1
Rattus norvegicus [5] = experiment: Antioxidant activity in fasted STZ-induced diabetic Wistar rat model assessed as decrease in high glucose induced ROS production in pancreas by measuring minimum fractional index at 10 mg/kg, po administration for 21 days and measured on day 35; type: functional; details: time 35 day
Method in brief: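 Rat pancreas mashed through a 70 μm strainer in FACS buffer. Processed by centrifugation (300 × g and 800 × g, 21 °C), 42% Percoll and 5 min RBC lysis. Cells washed, stained with DCFH-DA, and ROS read on a flow cytometer.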

Rattus norvegicus [6] = organism: Rattus norvegicus; experiment: Anti-diabetic activity against STZ-induced diabetic Wistar rat model assessed as increase increase in number of neutrophils level; type: functional, organism-based; method in brief: as §1
Rattus norvegicus [7] = organism: Rattus norvegicus; experiment: Anti-diabetic activity against STZ-induced diabetic Wistar rat model assessed as increase increase in number of haemoglobin level; type: functional, organism-based; method in brief: as §1
Rattus norvegicus [8] = experiment: Anti-diabetic activity against in streptozotocin-induced diabetic Wistar rat model assessed as reduction in blood glucose level at 10 mg/kg, po administered for 21 days measured on day 35 by tail puncture method; type: functional, organism-based; details: time 35.0 day
Method in brief: (§2)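 STZ given on day 1; oral treatment started day 14, with vehicle 0.5% CMC in controls. Six groups: normal, vehicle, STZ, STZ + two test compounds, STZ + pioglitazone. Blood glucose (tail puncture, glucometer) and body weight recorded on days 1, 4, 14 and 35. One-way ANOVA.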

Rattus norvegicus [9] = experiment: Antidiabetic activity against streptozotocin-induced Wistar rat assessed as decrease in total cholesterol at 10 mg/kg, po administered for 21 days measured on day 35; type: functional, organism-based; details: time 35.0 day; method in brief: as §1
Rattus norvegicus [10] = organism: Rattus norvegicus; experiment: Anti-inflammatory activity in STZ-induced diabetic Wistar rat model assessed as decrease in IL-1beta level in blood by ELISA method
Rattus norvegicus [11] = experiment: Antidiabetic activity against streptozotocin-induced Wistar rat assessed as increase in serum SGPT level at 10 mg/kg, po administered for 21 days measured on day 35; type: functional, organism-based; details: time 35.0 day; method in brief: as §1
Rattus norvegicus [12] = experiment: Antidiabetic activity against STZ-induced oxidative stress in Wistar rats model assessed as increase GSH serum level at 10 mg/kg, po administered for 21 days measured on day 35 by absorbance based UV-spectroscopic analysis; type: functional, organism-based; details: time 35.0 day; method in brief: as §1
PANC-1 [13] = experiment: Inhibition of high glucose induced alpha-amylase expressed in human PANC-1 cells assessed as decrease alpha-glucosidase level by measuring minimum fractional index incubated for 23 hrs and measured after 24 hrs by flow cytometric analysis; type: functional, cell-based
Rattus norvegicus [14] = experiment: Anti-diabetic activity against in streptozotocin-induced diabetic Wistar rat model assessed as reduction in blood glucose level at 10 mg/kg, po administered as single dose and measured upto 120 min by oral glucose tolerance test; type: functional, organism-based
Method in brief: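 Wistar rats fasted 16 h, given a single oral 10 mg kg⁻¹ dose, then oral glucose 2 g kg⁻¹ immediately. Blood glucose taken by tail puncture with a glucometer at 0, 15, 30, 60, 90 and 120 min. Groups compared by ANOVA.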

INS1 = experiment: Cytotoxicity against rat INS1 cells assessed as inhibition of cell viability at upto 100 uM incubated for 24 hrs by MTT assay; type: toxicity, cell-based; details: ins1, 24 h
Method in brief: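 INS-1 MTT run as for PANC-1: 20 × 10³ cells per well in triplicate, 24 h at 37 °C/5% CO₂, then 5–100 μM (7 levels) for another day. MTT (5 mg mL⁻¹ stock) 3 h, centrifugation, DMSO solubilisation 30 min in dark, absorbance at 570 nm.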

[15] = Inhibition of porcine pancreatic alpha-amylase using starch as substrate preincubated for 10 min followed by substrate addition and measured after 20 min by absorbance based analysis; set-up: species or system Sus scrofa
Method in brief: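 Porcine α-amylase (1 U mL⁻¹) pre-incubated with compound 10 min at 25 °C in phosphate buffer pH 6.8. 1% starch added, then 15 min at 37.5 ± 2 °C. Quenched with DNS reagent, heated 70 °C 20 min, diluted with buffer, A540 read, in triplicate. Final concentrations 100–1 μM from DMSO dilutions; IC50 from a linear fit of % inhibition at y = 50.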

PANC-1 [16] = experiment: Cytotoxicity against human PANC-1 cells assessed as inhibition of cell viability at upto 100 uM incubated for 24 hrs by MTT assay; type: toxicity, cell-based; details: panc-1, 24 h
Method in brief: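 PANC-1 cells seeded at 9 × 10³ per well, triplicate, 24 h at 37 °C, 5% CO₂. Treated with 5, 10, 20, 40, 60, 80 and 100 μM for another day. MTT (5 mg mL⁻¹ stock) 3 h at 37 °C, plates centrifuged, formazan dissolved in DMSO 30 min dark, A570. Viability compared by one-way ANOVA with Tukey test.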

Rattus norvegicus [17] = experiment: Antidiabetic activity against streptozotocin-induced Wistar rat assessed as increase in serum amylase level at 10 mg/kg, po administered for 21 days measured on day 35 by ELISA analysis; type: functional, organism-based; details: time 35.0 day; method in brief: as §1
Rattus norvegicus [18] = experiment: Antidiabetic activity against STZ-induced oxidative stress in Wistar rats model assessed as increase in SOD level in pancreatic tissue at 10 mg/kg, po administered for 21 days measured on day 35 by absorbance based UV-spectroscopic analysis; details: time 35.0 day
Rattus norvegicus [19] = organism: Rattus norvegicus; experiment: Anti-diabetic activity against STZ-induced diabetic Wistar rat model assessed as increase increase in number of total red blood cell count level; type: functional, organism-based; method in brief: as §1
[20] = biological target: alpha-glucosidase (Saccharomyces cerevisiae); experiment: Inhibition of Saccharomyces cerevisiae alpha-glucosidase using 4-nitrophenyl-alpha-D-glucopyranoside as substrate incubated with compound for 15 to 20 min by absorbance based analysis
Rattus norvegicus [21] = experiment: Antidiabetic activity against streptozotocin-induced Wistar rat assessed as increase in serum SGOT level at 10 mg/kg, po administered for 21 days measured on day 35; type: functional, organism-based; details: time 35.0 day; method in brief: as §1
Rattus norvegicus [22] = experiment: Antidiabetic activity against streptozotocin-induced Wistar rat assessed as increase creatinine level in serum at 10 mg/kg, po administered for 21 days measured on day 35; type: functional, organism-based; details: time 35.0 day; method in brief: as §1
Rattus norvegicus [23] = experiment: Antidiabetic activity against STZ-induced oxidative stress in Wistar rats model assessed as reduction malondialdehyde level in pancreatic tissue at 10 mg/kg, po administered for 21 days measured on day 35; type: functional, organism-based; details: time 35.0 day; method in brief: as §1
Rattus norvegicus [24] = organism: Rattus norvegicus; experiment: Anti-diabetic activity against STZ-induced diabetic Wistar rat model assessed as increase increase in number of lymphocytes level; type: functional, organism-based; method in brief: as §1
[25] = Toxicity against STZ-induced diabetic Wistar rat model assessed as body weight loss at 10 mg/kg, po measured on day 14; type: organism-based; details: in vivo, 336 h, time 14 day; method in brief: as §2

| Compound | Activity (Rattus norvegicus [1]) | Activity (Rattus norvegicus [2]) | Activity index (Rattus norvegicus [3]) | Activity (Rattus norvegicus [4]) | Activity_index (Rattus norvegicus [5]) | Activity (Rattus norvegicus [6]) | Activity (Rattus norvegicus [7]) | Activity (Rattus norvegicus [8]) | Activity (Rattus norvegicus [9]) | Activity (Rattus norvegicus [10]) | Activity (Rattus norvegicus [11]) | Activity (Rattus norvegicus [12]) | Activity (PANC-1 [13]) | Activity (Rattus norvegicus [14]) | Activity (INS1) | IC50 [15] [µM] | Activity (PANC-1 [16]) | Activity (Rattus norvegicus [17]) | Activity (Rattus norvegicus [18]) | Activity (Rattus norvegicus [19]) | further results |
| --- | --- | --- | --- | --- | --- | --- | --- | --- | --- | --- | --- | --- | --- | --- | --- | --- | --- | --- | --- | --- | --- |
| C=CCOc1ccc(/C=C2\SC(=O)N(Cc3cccc([N+](=O)[O-])c3)C2=O)cc1OCC | Active | Active | 132 | Active | 674 | Active | Active | Active | Active | Active | Active | Active | Dose-dependent-effect | Active | Non-toxic | 17.1 | Non-toxic | inactive | Active | Active | IC50 [20]: 9.8 µM; Activity (Rattus norvegicus [21]): Active; Activity (Rattus norvegicus [22]): Active; Activity (Rattus norvegicus [23]): Active; Activity (Rattus norvegicus [24]): Active; Activity [25]: Toxic |
| C#CCOc1ccc(/C=C2\SC(=O)N(Cc3cccc([N+](=O)[O-])c3)C2=O)cc1OCC | Active | Active | 2540 | Active | 164 | Active | Active | Active | Active | Active | Active | Active | Dose-dependent-effect | Active | Non-toxic | 9.2 | Non-toxic | inactive | Active | Active | IC50 [20]: 5.15 µM; Activity (Rattus norvegicus [21]): Active; Activity (Rattus norvegicus [22]): Active; Activity (Rattus norvegicus [23]): Active; Activity (Rattus norvegicus [24]): Active; Activity [25]: Toxic |
